Assay results from ChEMBL document CHEMBL4689842, “EUbOPEN Chemogenomics Library wave 1” (2021).
Values joined by “and” are separate entries in the source; they are usually repeats but may differ in a detail not shown here. Identical values can stand only once.

Tested on: HEK-293T
Experiment: Multiplex assay against HEK293T;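 on Population Tubulin-Different-Phenotype (%): share of the cells with healthy nuclei that show this phenotype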
Assay type: toxicity, cell-based
Conditions: human
Summary of the method: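 Phenotypes for tubulin, mitochondrial mass and membrane permeability are expressed as per cents of healthy-nucleus cells. Cells were stained live at seeding with Hoechst33342, BioTracker Green Microtubule Cytoskeleton Dye, MitoTracker Red and Annexin V Alexa Fluor 680, then imaged after compound addition on a CQ1 microscope at 37°C and 5% CO2. Machine-learning gating in CellPathfinder separated Hoechst high-intensity objects from normal cells, divided normal cells by nuclear state (healthy, pyknosed, fragmented) and divided pyknosed cells into mitotic or apoptotic.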

[1] = 12 h, 10 µM, compound concentration 10 uM, replicate 1
[2] = 12 h, 10 µM, compound concentration 10 uM, replicate 2
[3] = 24 h, 10 µM, compound concentration 10 uM, replicate 1
[4] = 24 h, 10 µM, compound concentration 10 uM, replicate 2
[5] = 12 h, 1 µM, compound concentration 1 uM, replicate 1
[6] = 12 h, 1 µM, compound concentration 1 uM, replicate 2
[7] = 24 h, 1 µM, compound concentration 1 uM, replicate 1
[8] = 24 h, 1 µM, compound concentration 1 uM, replicate 2
[9] = 48 h, 1 µM, compound concentration 1 uM, replicate 1
[10] = 48 h, 1 µM, compound concentration 1 uM, replicate 2
[11] = 48 h, 10 µM, compound concentration 10 uM, replicate 1
[12] = 48 h, 10 µM, compound concentration 10 uM, replicate 2

In the case of `CN(c1ccccc1CNc1nc(Nc2ccc3c(c2)CC(=O)N3)ncc1C(F)(F)F)S(C)(=O)=O`, the “Population Apoptotic (%)” value [1] is reported as 20% and 22%, the “Population Fragmented Nuclei (%)” value [1] is reported as 24% and 17% and the “Population Healthy Nuclei (%)” value [1] is reported as 40% and 71%. For the same molecule, the “Population Hoechst High Intensity Objects (%)” value [1] was 21% and 10%, the “Population Membrane Permeable-Phenotype (%)” value [1] was 10% and the “Population Mitotic Cells (%)” value [1] was 80% and 77%. The “Population Normal (%)” value [1] was 78% and 89%, the “Population Pyknosed Nuclei (%)” value [1] was 35% and the “Total Cell Count” value [1] was 538 and 612. The “Population Apoptotic (%)” value [2] was 17%, the “Population Fragmented Nuclei (%)” value [2] was 3% and 5% and the “Population Healthy Nuclei (%)” value [2] was 85% and 90%. For the same molecule, the “Population Membrane Permeable-Phenotype (%)” value [2] was 5% and 1%, the “Population Mitochondria Different-Phenotype (%)” value [2] was 37% and the “Population Mitotic Cells (%)” value [2] was 82%. For the same molecule, the “Population Normal (%)” value [2] was 92% and 97%, the “Population Pyknosed Nuclei (%)” value [2] was 10% and 4% and the “Total Cell Count” value [2] was 896 and 1228. For the same molecule, the “Population Apoptotic (%)” value [3] was 23% and 26%, the “Population Fragmented Nuclei (%)” value [3] was 24% and 15% and the “Population Healthy Nuclei (%)” value [3] was 40% and 78%. For the same molecule, the “Population Hoechst High Intensity Objects (%)” value [3] was 17% and 10%, the “Population Membrane Permeable-Phenotype (%)” value [3] was 4% and 9% and the “Population Mitotic Cells (%)” value [3] was 76% and 73%. The “Population Normal (%)” value [3] was 82% and 89%, the “Total Cell Count” value [3] was 531 and 582 and the “Population Apoptotic (%)” value [4] was 17% and 15%. For the same molecule, the “Population Healthy Nuclei (%)” value [4] was 83%, the “Population Hoechst High Intensity Objects (%)” value [4] was 8% and 4% and the “Population Membrane Permeable-Phenotype (%)” value [4] was 3% and 2%. The “Population Mitochondria Different-Phenotype (%)” value [4] was 41%, the “Population Mitotic Cells (%)” value [4] was 82% and 84% and the “Population Normal (%)” value [4] was 91% and 95%. The “Total Cell Count” value [4] was 898 and 1570.
In the case of `CCc1nn(CCCN2CCN(c3cccc(Cl)c3)CC2)c(=O)n1CCOc1ccccc1.Cl` [NEFAZODONE HYDROCHLORIDE], the “Population Apoptotic (%)” value [5] is reported as 47%, the “Population Fragmented Nuclei (%)” value [5] is reported as 7% and the “Population Healthy Nuclei (%)” value [5] is reported as 45%. The “Population Hoechst High Intensity Objects (%)” value [5] was 10%, the “Population Membrane Permeable-Phenotype (%)” value [5] was 7% and the “Population Mitochondria Different-Phenotype (%)” value [5] was 88%. For the same molecule, the “Population Mitotic Cells (%)” value [5] was 52%, the “Population Normal (%)” value [5] was 89% and the “Population Pyknosed Nuclei (%)” value [5] was 46%. For the same molecule, the “Population Tubulin-Different-Phenotype (%)” value [5] was 72%, the “Population Apoptotic (%)” value [6] was 9% and the “Population Fragmented Nuclei (%)” value [6] was 5%. For the same molecule, the “Population Healthy Nuclei (%)” value [6] was 34%, the “Population Hoechst High Intensity Objects (%)” value [6] was 3% and the “Population Membrane Permeable-Phenotype (%)” value [6] was 9%. For the same molecule, the “Population Mitochondria Different-Phenotype (%)” value [6] was 54%, the “Population Mitotic Cells (%)” value [6] was 90% and the “Population Normal (%)” value [6] was 96%. For the same molecule, the “Population Pyknosed Nuclei (%)” value [6] was 59%, the “Population Tubulin-Different-Phenotype (%)” value [6] was 49% and the “Population Apoptotic (%)” value [1] was 90%. For the same molecule, the “Population Fragmented Nuclei (%)” value [1] was 29%, the “Population Hoechst High Intensity Objects (%)” value [1] was 21% and the “Population Mitochondria Different-Phenotype (%)” value [1] was 81%. For the same molecule, the “Population Mitotic Cells (%)” value [1] was 9%, the “Population Normal (%)” value [1] was 78% and the “Population Pyknosed Nuclei (%)” value [1] was 53%. The “Population Tubulin-Different-Phenotype (%)” value [1] was 81%, the “Population Apoptotic (%)” value [2] was 83% and the “Population Fragmented Nuclei (%)” value [2] was 3%. The “Population Healthy Nuclei (%)” value [2] was 17%, the “Population Hoechst High Intensity Objects (%)” value [2] was 13% and the “Population Membrane Permeable-Phenotype (%)” value [2] was 0%. The “Population Mitochondria Different-Phenotype (%)” value [2] was 100%, the “Population Mitotic Cells (%)” value [2] was 16% and the “Population Normal (%)” value [2] was 86%. For the same molecule, the “Population Pyknosed Nuclei (%)” value [2] was 78%, the “Population Tubulin-Different-Phenotype (%)” value [2] was 100% and the “Population Apoptotic (%)” value [7] was 50%. The “Population Fragmented Nuclei (%)” value [7] was 8%, the “Population Healthy Nuclei (%)” value [7] was 57% and the “Population Hoechst High Intensity Objects (%)” value [7] was 6%. For the same molecule, the “Population Membrane Permeable-Phenotype (%)” value [7] was 3%, the “Population Mitochondria Different-Phenotype (%)” value [7] was 89% and the “Population Mitotic Cells (%)” value [7] was 50%. For the same molecule, the “Population Normal (%)” value [7] was 93%, the “Population Pyknosed Nuclei (%)” value [7] was 34% and the “Population Tubulin-Different-Phenotype (%)” value [7] was 67%. The “Population Apoptotic (%)” value [8] was 23%, the “Population Fragmented Nuclei (%)” value [8] was 4% and the “Population Healthy Nuclei (%)” value [8] was 47%. For the same molecule, the “Population Hoechst High Intensity Objects (%)” value [8] was 4%, the “Population Membrane Permeable-Phenotype (%)” value [8] was 8% and the “Population Mitochondria Different-Phenotype (%)” value [8] was 52%. The “Population Mitotic Cells (%)” value [8] was 76%, the “Population Normal (%)” value [8] was 95% and the “Population Pyknosed Nuclei (%)” value [8] was 47%. For the same molecule, the “Population Tubulin-Different-Phenotype (%)” value [8] was 64%, the “Population Apoptotic (%)” value [3] was 90% and the “Population Fragmented Nuclei (%)” value [3] was 25%. The “Population Healthy Nuclei (%)” value [3] was 21%, the “Population Hoechst High Intensity Objects (%)” value [3] was 24% and the “Population Mitotic Cells (%)” value [3] was 9%. For the same molecule, the “Population Normal (%)” value [3] was 75%, the “Population Pyknosed Nuclei (%)” value [3] was 52% and the “Population Apoptotic (%)” value [4] was 97%. The “Population Fragmented Nuclei (%)” value [4] was 6%, the “Population Healthy Nuclei (%)” value [4] was 19% and the “Population Hoechst High Intensity Objects (%)” value [4] was 10%. The “Population Membrane Permeable-Phenotype (%)” value [4] was 0%, the “Population Mitochondria Different-Phenotype (%)” value [4] was 100% and the “Population Mitotic Cells (%)” value [4] was 2%. For the same molecule, the “Population Normal (%)” value [4] was 89%, the “Population Pyknosed Nuclei (%)” value [4] was 73% and the “Population Tubulin-Different-Phenotype (%)” value [4] was 100%. For the same molecule, the “Population Apoptotic (%)” value [9] was 31%, the “Population Fragmented Nuclei (%)” value [9] was 7% and the “Population Healthy Nuclei (%)” value [9] was 77%. The “Population Hoechst High Intensity Objects (%)” value [9] was 5%, the “Population Membrane Permeable-Phenotype (%)” value [9] was 2% and the “Population Mitochondria Different-Phenotype (%)” value [9] was 49%. The “Population Mitotic Cells (%)” value [9] was 68%, the “Population Normal (%)” value [9] was 94% and the “Population Pyknosed Nuclei (%)” value [9] was 14%. For the same molecule, the “Population Tubulin-Different-Phenotype (%)” value [9] was 44%, the “Population Apoptotic (%)” value [10] was 17% and the “Population Fragmented Nuclei (%)” value [10] was 4%. For the same molecule, the “Population Healthy Nuclei (%)” value [10] was 72%, the “Population Hoechst High Intensity Objects (%)” value [10] was 1% and the “Population Membrane Permeable-Phenotype (%)” value [10] was 6%. For the same molecule, the “Population Mitochondria Different-Phenotype (%)” value [10] was 27%, the “Population Mitotic Cells (%)” value [10] was 82% and the “Population Normal (%)” value [10] was 98%. For the same molecule, the “Population Pyknosed Nuclei (%)” value [10] was 22%, the “Population Tubulin-Different-Phenotype (%)” value [10] was 49% and the “Population Apoptotic (%)” value [11] was 90%. The “Population Fragmented Nuclei (%)” value [11] was 21%, the “Population Healthy Nuclei (%)” value [11] was 33% and the “Population Hoechst High Intensity Objects (%)” value [11] was 15%. For the same molecule, the “Population Membrane Permeable-Phenotype (%)” value [11] was 1%, the “Population Mitochondria Different-Phenotype (%)” value [11] was 98% and the “Population Mitotic Cells (%)” value [11] was 9%. The “Population Normal (%)” value [11] was 84%, the “Population Pyknosed Nuclei (%)” value [11] was 44% and the “Population Tubulin-Different-Phenotype (%)” value [11] was 94%. The “Population Apoptotic (%)” value [12] was 95%, the “Population Fragmented Nuclei (%)” value [12] was 6% and the “Population Healthy Nuclei (%)” value [12] was 27%. The “Population Hoechst High Intensity Objects (%)” value [12] was 12%, the “Population Membrane Permeable-Phenotype (%)” value [12] was 0% and the “Population Mitochondria Different-Phenotype (%)” value [12] was 100%. The “Population Mitotic Cells (%)” value [12] was 4%, the “Population Normal (%)” value [12] was 87% and the “Population Pyknosed Nuclei (%)” value [12] was 65%. The “Population Tubulin-Different-Phenotype (%)” value [12] was 100%.
